In publication PMC10692386 (Acta Pharmaceutica Sinica. B, 2023):

Tests used:
[1] = Cytotoxicity in mock-infected MT-4 cell cultures; format: cell-based; details: human, mock-infected MT-4 cells
HIV-1 mutant E138K = test: Anti-HIV-1 efficacy against mutant E138K in MT-4 cells; format: cell-based; details: Human immunodeficiency virus 1, MT4, read-out: EC50 E138K
In short: (§1)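 MT-4 cells were infected with HIV-1 RT mutant strains. EC50 was the concentration giving 50% protection against viral cytopathicity, averaged from at least three independent experiments. Cytotoxicity in mock-infected cultures was read by MTT.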

WT HIV-1 = test: Anti-HIV-1 activity in MT-4 cells infected with HIV-1; format: cell-based; details: for EC50: Human immunodeficiency virus 1, MT4; for SI: selectivity index, the ratio of CC50/EC50, WT HIV-1
[2] = test system: HIV-1 mutant K103N + Y181C; test: Anti-HIV-1 efficacy against mutant K103N + Y181C in MT-4 cells; format: cell-based; details: Human immunodeficiency virus 1, MT4, read-out: EC50 K103N + Y181C
In short: as §1

HIV-1 mutant Y188L = test: Anti-HIV-1 efficacy against mutant Y188L in MT-4 cells; format: cell-based; details: Human immunodeficiency virus 1, MT4, read-out: EC50 Y188L
In short: as §1

WT HIV-1 RT = WT HIV-1 RT (Human immunodeficiency virus type 1 group M subtype B, UniProt P03366); test: Inhibition of WT HIV-1 RT; format: biochemical
HIV-1 mutant L100I = test: Anti-HIV-1 efficacy against mutant L100I in MT-4 cells; format: cell-based; details: Human immunodeficiency virus 1, MT4, read-out: EC50 L100I
In short: as §1

HIV-1 mutant K103N = test: Anti-HIV-1 efficacy against mutant K103N in MT-4 cells; format: cell-based; details: Human immunodeficiency virus 1, MT4, read-out: EC50 K103N
In short: as §1

HIV-1 mutant Y181C = test: Anti-HIV-1 efficacy against mutant Y181C in MT-4 cells; format: cell-based; details: Human immunodeficiency virus 1, MT4, read-out: EC50 Y181C
In short: as §1

Row | Compound | CC50 [1] [µM] | EC50 (HIV-1 mutant E138K) [µM] | EC50 (WT HIV-1) [µM] | SI (WT HIV-1) | EC50 [2] [µM] | EC50 (HIV-1 mutant Y188L) [µM] | IC50 (WT HIV-1 RT) [µM] | EC50 (HIV-1 mutant L100I) [µM] | EC50 (HIV-1 mutant K103N) [µM] | EC50 (HIV-1 mutant Y181C) [µM]
1 | Cn1c(Cn2ccc(C(F)(F)F)c(Oc3cncc(Cl)c3)c2=O)n[nH]c1=O [7a] | > 311 | 0.61 ± 0.04 | 0.55 ± 0.23 | >563 | 18.3 ± 11.4 | 122 ± 62.1 | 1.14 ± 0.043 | 0.93 ± 0.51 | 1.22 ± 0.56 | 1.79 ± 0.58
2 | Cc1cc(Oc2c(C(F)(F)F)ccn(Cc3n[nH]c(=O)n3C)c2=O)c2cccc(F)c2n1 [7aa] | 220 ± 44.4 | – | > 220 | <1 | – | – | – | – | – | –
3 | Cc1cc(Oc2c(C(F)(F)F)ccn(Cc3n[nH]c(=O)n3C)c2=O)c2cccc(C)c2n1 [7ac] | 151 ± 27.9 | – | > 151 | <1 | – | – | – | – | – | –
4 | Cc1cc(Oc2c(C(F)(F)F)ccn(Cc3n[nH]c(=O)n3C)c2=O)c2cc(F)c(Cl)cc2n1 [7ae] | 92.9 ± 44 | – | 11.7 ± 9.1 | 7.92 | – | – | – | – | – | –
5 | Cc1cc(Oc2c(C(F)(F)F)ccn(Cc3n[nH]c(=O)n3C)c2=O)c2c(Cl)c(F)ccc2n1 [7af] | 81.5 ± 11.7 | – | 33.3 ± 9.61 | 2.45 | – | – | – | – | – | –
6 | Cn1c(Cn2ccc(C(F)(F)F)c(Oc3cnc4ccccc4c3)c2=O)n[nH]c1=O [7ag] | > 250 | – | > 250 | >1 | – | – | – | – | – | –
7 | Cn1c(Cn2ccc(C(F)(F)F)c(Oc3ccc4ncccc4c3)c2=O)n[nH]c1=O [7ah] | > 299 | – | 252 ± 5.75 | >1 | – | – | – | – | – | –
8 | Cn1c(Cn2ccc(C(F)(F)F)c(Oc3ccc4cnccc4c3)c2=O)n[nH]c1=O [7ai] | > 299 | – | 11.2 ± 2.83 | >27 | – | – | – | – | – | –
9 | Cn1c(Cn2ccc(C(F)(F)F)c(Oc3cc(Cl)c4ncccc4c3)c2=O)n[nH]c1=O [7ak] | 192 ± 42.9 | – | > 192 | <1 | – | – | – | – | – | –
10 | Cn1c(Cn2ccc(C(F)(F)F)c(Oc3ccc4nc(Cl)ccc4c3)c2=O)n[nH]c1=O [7al] | 172 ± 44.9 | – | 46.7 ± 12.5 | 3.68 | – | – | – | – | – | –
11 | Cn1c(Cn2ccc(C(F)(F)F)c(Oc3ccc4cccnc4c3Br)c2=O)n[nH]c1=O [7am] | 164 ± 25.5 | – | > 164 | <1 | – | – | – | – | – | –
12 | Cn1c(Cn2ccc(C(F)(F)F)c(Oc3cccnc3Cl)c2=O)n[nH]c1=O [7b] | 290 ± 24.1 | – | 4.27 ± 0.75 | 67.97 | – | – | – | – | – | –
13 | Cn1c(Cn2ccc(C(F)(F)F)c(Oc3ccc(Cl)nc3)c2=O)n[nH]c1=O [7c] | > 311 | – | 35.6 ± 10.3 | >9 | – | – | – | – | – | –
14 | Cn1c(Cn2ccc(C(F)(F)F)c(Oc3cnc(Cl)c(Cl)c3)c2=O)n[nH]c1=O [7d] | 248 ± 28.2 | – | 2.02 ± 0.88 | 122.98 | – | – | – | – | – | –
15 | Cn1c(Cn2ccc(C(F)(F)F)c(Oc3cncc(Br)c3)c2=O)n[nH]c1=O [7e] | > 280 | 0.62 ± 0.22 | 0.49 ± 0.12 | >573 | 12.3 ± 8.12 | 39 ± 5.33 | 0.74 ± 0.03 | 0.68 ± 0.22 | 0.95 ± 0.27 | 0.85 ± 0.15
16 | Cn1c(Cn2ccc(C(F)(F)F)c(Oc3cccnc3Br)c2=O)n[nH]c1=O [7f] | 270.9 ± 1.77 | – | 4.44 ± 0.94 | 61.07 | – | – | – | – | – | –
17 | Cn1c(Cn2ccc(C(F)(F)F)c(Oc3ccc(Br)nc3)c2=O)n[nH]c1=O [7g] | > 280 | – | 197 ± 58.9 | >1 | – | – | – | – | – | –
18 | Cc1cncc(Oc2c(C(F)(F)F)ccn(Cc3n[nH]c(=O)n3C)c2=O)c1 [7h] | > 328 | 0.77 ± 0.04 | 0.53 ± 0.16 | >616 | 16.1 ± 7.33 | 196 ± 12.1 | 1.03 ± 0.14 | 0.55 ± 0.33 | 1.2 ± 0.18 | 1.78 ± 0.1
19 | Cc1ncccc1Oc1c(C(F)(F)F)ccn(Cc2n[nH]c(=O)n2C)c1=O [7i] | > 328 | – | 6.76 ± 1.07 | >49 | – | – | – | – | – | –

Row | Compound | CC50 [1] [µM] | EC50 (HIV-1 mutant E138K) [µM] | EC50 (WT HIV-1) [µM] | SI (WT HIV-1) | EC50 [2] [µM] | EC50 (HIV-1 mutant Y188L) [µM] | IC50 (WT HIV-1 RT) [µM] | EC50 (HIV-1 mutant L100I) [µM] | EC50 (HIV-1 mutant K103N) [µM] | EC50 (HIV-1 mutant Y181C) [µM]
20 | Cc1ccc(Oc2c(C(F)(F)F)ccn(Cc3n[nH]c(=O)n3C)c2=O)cn1 [7j] | > 328 | – | 21.1 ± 5 | – | – | – | – | – | – | –
21 | Cc1ccncc1Oc1c(C(F)(F)F)ccn(Cc2n[nH]c(=O)n2C)c1=O [7k] | > 328 | – | 1.53 ± 0.25 | >214 | – | – | – | – | – | –
22 | Cc1ccc(Oc2c(C(F)(F)F)ccn(Cc3n[nH]c(=O)n3C)c2=O)c(Br)n1 [7l] | 253 ± 16.8 | – | > 250 | <1 | – | – | – | – | – | –
23 | Cc1ccc(Oc2c(C(F)(F)F)ccn(Cc3n[nH]c(=O)n3C)c2=O)c(C)n1 [7m] | > 250 | – | > 250 | <1 | – | – | – | – | – | –
24 | CCc1nc(C)ccc1Oc1c(C(F)(F)F)ccn(Cc2n[nH]c(=O)n2C)c1=O [7n] | 299 ± 3.74 | – | > 250 | – | – | – | – | – | – | –
25 | Cc1cc(Oc2c(C(F)(F)F)ccn(Cc3n[nH]c(=O)n3C)c2=O)cnc1Br [7o] | > 272 | – | 1.27 ± 0.36 | >214 | – | – | – | – | – | –
26 | Cc1cc(Oc2c(C(F)(F)F)ccn(Cc3n[nH]c(=O)n3C)c2=O)cnc1F [7p] | > 250 | – | 1.46 ± 0.54 | – | – | – | – | – | – | –
27 | COc1cncc(Oc2c(C(F)(F)F)ccn(Cc3n[nH]c(=O)n3C)c2=O)c1 [7q] | > 250 | – | 7.33 ± 5.03 | >43 | – | – | – | – | – | –
28 | Cn1c(Cn2ccc(C(F)(F)F)c(Oc3ccc(C(F)(F)F)nc3)c2=O)n[nH]c1=O [7r] | > 250 | – | > 250 | >1 | – | – | – | – | – | –
29 | Cn1c(Cn2ccc(C(F)(F)F)c(Oc3cccnc3)c2=O)n[nH]c1=O [7s] | > 367 | – | 1.22 ± 0.24 | >278 | – | – | – | – | – | –
30 | Cc1ncc(Oc2c(C(F)(F)F)ccn(Cc3n[nH]c(=O)n3C)c2=O)cn1 [7t] | > 250 | – | > 250 | >1 | – | – | – | – | – | –
31 | Cn1c(Cn2ccc(C(F)(F)F)c(Oc3cncc4ccccc34)c2=O)n[nH]c1=O [7u] | 277 ± 10.1 | 0.9 ± 0.29 | 0.89 ± 0.23 | 309.52 | 34 ± 13 | > 250 | 4.38 ± 0.35 | 0.5 ± 0.22 | 3.01 ± 1.42 | 1.56 ± 0.49
32 | Cn1c(Cn2ccc(C(F)(F)F)c(Oc3cccc4ncccc34)c2=O)n[nH]c1=O [7v] | 278 ± 18.6 | – | 4.48 ± 1.24 | 62.10 | – | – | – | – | – | –
33 | Cn1c(Cn2ccc(C(F)(F)F)c(Oc3cccc4ccncc34)c2=O)n[nH]c1=O [7x] | > 299 | – | 1.23 ± 0.28 | >244 | – | – | – | – | – | –
34 | Cn1c(Cn2ccc(C(F)(F)F)c(Oc3cccc4nccnc34)c2=O)n[nH]c1=O [7y] | 220 ± 35.5 | – | 8.07 ± 1.41 | 27.30 | – | – | – | – | – | –
35 | Cc1cc(Oc2c(C(F)(F)F)ccn(Cc3n[nH]c(=O)n3C)c2=O)c2ccccc2n1 [7z] | 233 ± 32.1 | – | > 233 | <1 | – | – | – | – | – | –
36 | Cn1c(Cn2ccc(C(F)(F)F)c(Oc3cc(Cl)cc(C#N)c3)c2=O)n[nH]c1=O [DOR, doravirine, reference compound] | 293.24 ± 0.17 | 0.0075 ± 0.0026 | 0.013 ± 0.004 | – | 0.142 ± 0.057 | 0.5 ± 0.15 | 0.044 ± 0.005 | 0.0066 ± 0.0017 | 0.042 ± 0.0013 | 0.025 ± 0.0023
37 | Cc1cc(C#N)cc(C)c1Oc1nc(Nc2ccc(C#N)cc2)nc(N)c1Br [ETR, etravirine, reference compound] | > 4.6 | 0.006 ± 0.001 | 0.0029 ± 0.002 | >1600 | 0.031 ± 0.009 | 0.018 ± 0.008 | – | 0.006 ± 0.004 | 0.002 | 0.019 ± 0.009
